Calls of active or inactive are those of the source. The calls are words filed in the database; no cut-off is given here.
What follows are compounds tested against CCR4-NOT transcription complex subunit 6 (Homo sapiens) (UniProt Q9ULM6) (assay: Inhibition of Ccr4 (unknown origin) at 30 uM by fluorescence-based assay).
Method in brief: (§1)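 Fluorescence-based ribonuclease activity assay with Ccr4, using one compound concentration per reaction (30, 10 or 3 μM, as in each line). The reactions compared were a no-enzyme control, a complete reaction with enzyme, and a complete reaction plus compound. Data are shown with standard deviation error bars.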

CCR4-NOT transcription complex subunit 6 (Homo sapiens), sequence (Q9ULM6 whole entry, one chain of several): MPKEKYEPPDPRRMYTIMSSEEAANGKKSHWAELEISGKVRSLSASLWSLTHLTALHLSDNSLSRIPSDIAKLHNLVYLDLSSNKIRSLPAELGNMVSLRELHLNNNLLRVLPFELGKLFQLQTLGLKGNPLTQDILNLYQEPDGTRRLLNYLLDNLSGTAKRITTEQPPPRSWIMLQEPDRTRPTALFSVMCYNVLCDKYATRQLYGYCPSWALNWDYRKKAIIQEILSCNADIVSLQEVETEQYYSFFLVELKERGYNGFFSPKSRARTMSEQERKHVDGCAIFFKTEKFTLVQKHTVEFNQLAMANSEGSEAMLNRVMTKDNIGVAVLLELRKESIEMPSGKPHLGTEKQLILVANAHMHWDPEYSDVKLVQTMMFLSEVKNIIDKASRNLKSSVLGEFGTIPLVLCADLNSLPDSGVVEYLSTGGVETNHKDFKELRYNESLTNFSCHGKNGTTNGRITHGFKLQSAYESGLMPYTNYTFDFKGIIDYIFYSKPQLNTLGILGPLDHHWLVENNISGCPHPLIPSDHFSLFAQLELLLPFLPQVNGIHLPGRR

| Compound | inhibition |
| --- | --- |
| O=c1[nH]c2ncn(Cc3ccccn3)c2c(=O)n1O | inactive |
| O=c1c2c(ncn2CCc2ccccc2)n(CCCc2ccccc2)c(=O)n1O | inactive |
| Cn1c(=O)n(O)c(=O)c2c1ncn2CCc1ccccc1 | inactive |
| CCn1c(=O)n(O)c(=O)c2c1ncn2CCc1ccccc1 | inactive |
| CCCCCCCCCn1c(=O)n(O)c(=O)c2c1ncn2CCc1ccccc1 | inactive |
| O=c1[nH]c2ncn(C3CCCCC3)c2c(=O)n1O | inactive |
| O=c1[nH]c2ncn(Cc3ccccc3)c2c(=O)n1O | inactive |
| CCCCCn1c(=O)n(O)c(=O)c2c1ncn2CCc1ccccc1 | inactive |
| O=c1[nH]c2ncn(Cc3cccnc3)c2c(=O)n1O | inactive |
| O=c1[nH]c2ncn(Cc3ccncc3)c2c(=O)n1O | inactive |

Each compound was assayed against CCR4-NOT transcription complex subunit 6 (Homo sapiens) (UniProt Q9ULM6) (assay: Inhibition of Ccr4 (unknown origin) at 10 uM by fluorescence-based assay).
Method in brief: as §1

| Compound | inhibition |
| --- | --- |
| O=c1[nH]c2ncn(CCc3ccccc3)c2c(=O)n1O | inactive |
| O=c1[nH]c2ncn(CCc3cccs3)c2c(=O)n1O | inactive |
| O=c1[nH]c2ncn(CCc3ccccn3)c2c(=O)n1O | inactive |
| O=c1[nH]c2ncn(CCOc3ccccc3)c2c(=O)n1O | inactive |

The compounds below were run against CCR4-NOT transcription complex subunit 6 (Homo sapiens) (UniProt Q9ULM6) (assay: Inhibition of Ccr4 (unknown origin) at 3 uM by fluorescence-based assay).
Method in brief: as §1

| Compound | inhibition |
| --- | --- |
| CC(C)CCCn1c(=O)n(O)c(=O)c2c1ncn2CCc1ccccc1 | inactive |
| CN(C)CCCn1c(=O)n(O)c(=O)c2c1ncn2CCc1ccccc1 | inactive |

Source: ChEMBL document CHEMBL3616430, “Discovery, synthesis and biochemical profiling of purine-2,6-dione derivatives as inhibitors of the human poly(A)-selective ribonuclease Caf1” (Bioorg Med Chem Lett, 2015)
